Among the data in ChEMBL document CHEMBL1127697, “New N alpha-guanidinobenzoyl derivatives of hirudin-54-65 containing stabilized carboxyl or phosphoryl groups on the side chain of phenylalanine-63” (1994) are Baseline and Ctt2 values, retold here.

Molecules are shown by their SMILES. Residues, ends and D or L forms follow the SMILES beside them.

Common to all, as to format: functional
Assay [1] concerns Rattus norvegicus. Briefly: Activated partial thromboplastin time at 15 min following intravenous administration in rats at a dose 8 mg/kg. A digest of the protocol:
(§1)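 Sprague-Dawley rats (300–400 g) anesthetized with pentobarbital sodium (60 mg/kg ip). Peptide (1 mL) given iv via cannulated jugular vein. Carotid blood (1.5 mL) drawn 30 min before and at 1.5–60 min after dosing, then centrifuged 15 min at 3000g to platelet-poor plasma. APTT read on a coagulometer: plasma mixed with thromboplastin at 37 °C. Expressed as % of untreated animals; n = 4–6 independent experiments.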

For assay [2], the system named is Rattus norvegicus. Kind of assay: Activated partial thromboplastin time at 3 min following intravenous administration in rats at a dose 8 mg/kg. A digest of the protocol: as §1
For assay [3], the system named is Rattus norvegicus. Briefly: Activated partial thromboplastin time at 60 min following intravenous administration in rats at a dose 8 mg/kg. The gist of the method:
as §1

Assay [4] relates to Rattus norvegicus. Kind of assay: Activated partial thromboplastin time at 1.5 min following intravenous administration in rats at a dose 8 mg/kg. A digest of the protocol: as §1
Assay [5] has as its system Rattus norvegicus. Kind of assay: Activated partial thromboplastin time at 30 min following intravenous administration in rats at a dose 8 mg/kg. The gist of the method:
as §1

The test system of assay [6] is Rattus norvegicus. Kind of assay: Activated partial thromboplastin time at 5 min following intravenous administration in rats at a dose 8 mg/kg. A digest of the protocol:
as §1

Assay [7] is filed under the species Rattus norvegicus. Kind of assay: Concentration that doubles thrombin time (inhibition of fibrin clot) in rats. The gist of the method:
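Plasma was incubated 2 min at 37 °C with inhibitor or vehicle, then thrombin (1.5 NIH/mL) was added and clotting time read on a coagulometer. Value is the µM concentration that doubles thrombin time relative to the no-inhibitor control.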

With `CC[C@H](C)[C@H](NC(=O)C1C2CCC(CC2)N1C(=O)[C@H](CCC(=O)O)NC(=O)[C@H](Cc1ccccc1)NC(=O)[C@H](CC(=O)O)NC(=O)CNC(=O)c1ccc(NC(=N)N)cc1)C(=O)N1CCC[C@H]1C(=O)N[C@@H](CCC(=O)O)C(=O)N[C@@H](CCC(=O)O)C(=O)N[C@@H](Cc1ccc(O)cc1P(=O)(O)O)C(=O)N[C@@H](CC(C)C)C(=O)N[C@H](CCC(=O)O)C(=O)O` (stereo partly drawn), the Baseline with Rattus norvegicus [1] came out at 192%; in the assay on Rattus norvegicus [2] it was 244%; in the assay with Rattus norvegicus [3] it was 163%; in the assay with Rattus norvegicus [4] it was 265%; in the assay with Rattus norvegicus [5], 164%; in the assay on Rattus norvegicus [6], 217%. For the same compound, the Ctt2 in the assay filed under Rattus norvegicus [7] worked out at 4 µM.

Turning to `CC[C@H](C)[C@H](NC(=O)C1C2CCC(CC2)N1C(=O)[C@H](CCC(=O)O)NC(=O)[C@H](Cc1ccccc1)NC(=O)[C@H](CC(=O)O)NC(=O)CNC(=O)c1ccc(NC(=N)N)cc1)C(=O)N1CCC[C@H]1C(=O)N[C@@H](CCC(=O)O)C(=O)N[C@@H](CCC(=O)O)C(=O)N[C@@H](Cc1ccc(O)cc1)C(=O)N[C@@H](CC(C)C)C(=O)N[C@H](CCC(=O)O)C(=O)O` (stereo partly drawn), the Baseline with Rattus norvegicus [1] is 115%; with Rattus norvegicus [2] it was 145%; in the assay on Rattus norvegicus [3], 96%; in the assay on Rattus norvegicus [4], 158%; in the assay on Rattus norvegicus [5], 111%; in the assay with Rattus norvegicus [6], 133%. Further, the Ctt2 in the assay filed under Rattus norvegicus [7] is 4.8 µM.

Take `CC[C@H](C)[C@H](NC(=O)C1C2CCC(CC2)N1C(=O)[C@H](CCC(=O)O)NC(=O)[C@H](Cc1ccccc1)NC(=O)[C@H](CC(=O)O)NC(=O)CNC(=O)c1ccc(NC(=N)N)cc1)C(=O)N1CCC[C@H]1C(=O)N[C@@H](CCC(=O)O)C(=O)N[C@@H](CCC(=O)O)C(=O)N[C@@H](Cc1ccc(CC(=O)O)cc1)C(=O)N[C@@H](CC(C)C)C(=O)N[C@H](CCC(=O)O)C(=O)O` (stereo partly drawn): the Baseline in the assay with Rattus norvegicus [1] is given as 149%; in the assay with Rattus norvegicus [2], 205%; in the assay on Rattus norvegicus [3], 118%; in the assay on Rattus norvegicus [4] it was 213%; in the assay on Rattus norvegicus [5] it was 141%; in the assay with Rattus norvegicus [6] it was 188%. This compound also displayed a Ctt2 in the assay listed under Rattus norvegicus [7] of 1 µM.

Take `CC[C@H](C)[C@H](NC(=O)C1C2CCC(CC2)N1C(=O)[C@H](CCC(=O)O)NC(=O)[C@H](Cc1ccccc1)NC(=O)[C@H](CC(=O)O)NC(=O)CNC(=O)c1ccc(NC(=N)N)cc1)C(=O)N1CCC[C@H]1C(=O)N[C@@H](CCC(=O)O)C(=O)N[C@@H](CCC(=O)O)C(=O)N[C@@H](Cc1ccc(P(=O)(O)O)cc1)C(=O)N[C@@H](CC(C)C)C(=O)N[C@H](CCC(=O)O)C(=O)O` (stereo partly drawn): the Baseline is reported as 200% with Rattus norvegicus [1]; 225% in the assay with Rattus norvegicus [2]; 187% in the assay on Rattus norvegicus [3]; 252% in the assay with Rattus norvegicus [4]; 181% in the assay with Rattus norvegicus [5]; 217% with Rattus norvegicus [6]. In the assay filed under Rattus norvegicus [7], this compound displayed a Ctt2 of 2.8 µM.

On to `CC[C@H](C)[C@H](NC(=O)C1C2CCC(CC2)N1C(=O)[C@H](CCC(=O)O)NC(=O)[C@H](Cc1ccccc1)NC(=O)[C@H](CC(=O)O)NC(=O)CNC(=O)c1ccc(NC(=N)N)cc1)C(=O)N1CCC[C@H]1C(=O)N[C@@H](CCC(=O)O)C(=O)N[C@@H](CCC(=O)O)C(=O)N[C@@H](Cc1ccc(OP(=O)(O)O)cc1)C(=O)N[C@@H](CC(C)C)C(=O)N[C@H](CCC(=O)O)C(=O)O` (stereo partly drawn), for which the Baseline in the assay on Rattus norvegicus [1] is listed as 125%; with Rattus norvegicus [2], 162%; in the assay on Rattus norvegicus [3] it was 107%; in the assay on Rattus norvegicus [4], 201%; with Rattus norvegicus [5], 110%; in the assay on Rattus norvegicus [6], 147%. In the assay listed under Rattus norvegicus [7], this compound yielded a Ctt2 of 0.9 µM.

With `CC[C@H](C)[C@H](NC(=O)C1C2CCC(CC2)N1C(=O)[C@H](CCC(=O)O)NC(=O)[C@H](Cc1ccccc1)NC(=O)[C@H](CC(=O)O)NC(=O)CNC(=O)c1ccc(NC(=N)N)cc1)C(=O)N1CCC[C@H]1C(=O)N[C@@H](CCC(=O)O)C(=O)N[C@@H](CCC(=O)O)C(=O)N[C@@H](Cc1ccc(O)cc1)C(=O)N[C@@H](CC(C)C)C(=O)O` (stereo partly drawn) (HELM PEPTIDE1{[N=C(N)Nc1ccc(C(=O)[*:2])cc1].G.D.F.E.[O=C(C1C2CCC(CC2)N1[*:1])[*:2]].I.P.E.E.Y.L}$$$$V2.0), the Baseline was determined as 108% in the assay with Rattus norvegicus [1]; 123% with Rattus norvegicus [2]; 98% in the assay with Rattus norvegicus [3]; 136% in the assay with Rattus norvegicus [4]; 100% with Rattus norvegicus [5]; 115% in the assay on Rattus norvegicus [6]. In the assay listed under Rattus norvegicus [7], this compound had a Ctt2 of 16.5 µM.

For `CC[C@H](C)[C@H](NC(=O)C1C2CCC(CC2)N1C(=O)[C@H](CCC(=O)O)NC(=O)C(Cc1ccccc1)NC(=O)[C@H](CC(=O)O)NC(=O)CNC(=O)c1ccc(NC(=N)N)cc1)C(=O)N1CCC[C@H]1C(=O)N[C@@H](CCC(=O)O)C(=O)N[C@@H](CCC(=O)O)C(=O)N[C@H](Cc1ccc(CC(=O)O)cc1)C(=O)N[C@@H](CC(C)C)C(=O)N[C@H](CCC(=O)O)C(=O)O` (stereo in doubt), the Ctt2 in the assay listed under Rattus norvegicus [7] amounted to 50 µM.
